Source: ChEMBL document CHEMBL4819008, “Design, synthesis, and evaluation of "dual-site"-binding diarylpyrimidines targeting both NNIBP and the NNRTI adjacent site of the HIV-1 reverse transcriptase” (Eur J Med Chem, 2021)

How the values were obtained:
[1] = tested on: Human immunodeficiency virus 1; test: Antiviral activity against wild type HIV1 NL4-3 infected in human TZM-bl cells assessed as reduction in viral infection measured after 1 day by luciferase reporter gene assay based luminiscence assay; format: functional, organism-based; settings: Human immunodeficiency virus 1, NL4-3, TZM-bl, 24 h
In short: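 TZM-bl cells got a single-round infection with 800 TCID50 of NL4-3 at various compound concentrations, top concentration 100 ng/mL. Luminescence was read 1 day post-infection. EC50 is the concentration giving a 50% decrease in luciferase RLU versus control wells, determined in at least triplicate.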

[2] = Cytotoxicity against human TZM-bl cells assessed as reduction in cell viability measured after 1 day by CytoTox-Glo assay; format: cell-based
In short: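 TZM-bl cells were cultured 1 day with various compound concentrations, in parallel with the antiviral assay, top concentration 100 ng/mL. Viable cells were measured by CytoTox-Glo. CC50 is the concentration causing a 50% reduction in cell viability.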

[3] = Selectivity index, ratio of CC50 for human TZM-bl cells to EC50 for wild type HIV1 NL4-3 infected in human TZM-bl cells; format: toxicity, cell-based; settings: read-out: Ratio CC50/EC50
In short: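 Selectivity index is CC50/EC50, with both values from the TZM-bl assays: NL4-3 single-round luciferase infection and CytoTox-Glo viability, each over 1 day.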

[4] = tested on: Human immunodeficiency virus 1; test: Antiviral activity against wild type HIV-1 3B infected in human MT4 cells assessed as inhibition of virus-induced cytopathic effect measured after 5 days by MTT assay; format: functional, organism-based; settings: Human immunodeficiency virus 1, 3B, MT4, 120 h
In short: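 MT-4 cells at 6 × 10^5 cells/mL were infected with virus stock at 100–300 CCID50 in the presence of serial 5-fold compound dilutions, in triplicate wells. Viability was read by MTT reduction 5 days after infection, with absorbance at 540 and 690 nm and the median OD of three wells used. EC50 is the concentration giving 50% protection from viral cytopathicity.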

[5] = Cytotoxicity against human MT4 cells assessed as reduction in cell viability measured after 5 days by MTT assay; format: cell-based; settings: time 5 day
In short: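 Mock-infected MT-4 cells (6 × 10^5 cells/mL) were run in parallel with the infected wells, under serial 5-fold compound dilutions in triplicate. MTT viability was read after 5 days and the median OD of three wells used. CC50 is the concentration that reduced OD540 of the mock-infected cells by 50%.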

[6] = Selectivity index, ratio of CC50 for human MT4 cells to EC50 for wild type HIV-1 3B infected in human MT4 cells; format: toxicity, cell-based; settings: read-out: Ratio CC50/EC50
[7] = tested on: Human immunodeficiency virus 1; test: Antiviral activity against HIV-1 harboring reverse transcriptase L100I mutant infected in human MT4 cells assessed as inhibition of virus induced cytopathic effect measured after 5 days by MTT assay; format: functional, organism-based; settings: Human immunodeficiency virus 1, MT4, 120 h
In short: (§1)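 MT-4 cells, exponentially growing, resuspended at 6 × 10^5 cells/mL and infected with the mutant HIV-1 stock at 100–300 CCID50. Compounds were added as 5-fold serial dilutions, in triplicate wells, alongside mock-infected wells. After 5 days, viability was read by MTT reduction at 540 and 690 nm using the median OD of three wells. EC50 is the concentration giving 50% protection from viral cytopathogenicity.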

[8] = tested on: Human immunodeficiency virus 1; test: Antiviral activity against HIV-1 harboring reverse transcriptase K103N mutant infected in human MT4 cells assessed as inhibition of virus induced cytopathic effect measured after 5 days by MTT assay; format: functional, organism-based; settings: Human immunodeficiency virus 1, MT4, 120 h; in short: as §1
[9] = tested on: Human immunodeficiency virus 1; test: Antiviral activity against HIV-1 harboring reverse transcriptase Y181C mutant infected in human MT4 cells assessed as inhibition of virus induced cytopathic effect measured after 5 days by MTT assay; format: functional, organism-based; settings: Human immunodeficiency virus 1, MT4, 120 h; in short: as §1
[10] = tested on: Human immunodeficiency virus 1; test: Antiviral activity against HIV-1 harboring reverse transcriptase Y188L mutant infected in human MT4 cells assessed as inhibition of virus induced cytopathic effect measured after 5 days by MTT assay; format: functional, organism-based; settings: Human immunodeficiency virus 1, MT4, 120 h; in short: as §1
[11] = tested on: Human immunodeficiency virus 1; test: Antiviral activity against HIV-1 harboring reverse transcriptase E138K mutant infected in human MT4 cells assessed as inhibition of virus induced cytopathic effect measured after 5 days by MTT assay; format: functional, organism-based; settings: Human immunodeficiency virus 1, MT4, 120 h; in short: as §1
[12] = tested on: Human immunodeficiency virus 1; test: Antiviral activity against HIV-1 harboring reverse transcriptase F227L/V106A mutant infected in human MT4 cells assessed as inhibition of virus induced cytopathic effect measured after 5 days by MTT assay; format: functional, organism-based; settings: Human immunodeficiency virus 1, MT4, 120 h; in short: as §1
[13] = tested on: Human immunodeficiency virus 1; test: Antiviral activity against HIV-1 harboring reverse transcriptase RES056 mutant infected in human MT4 cells assessed as inhibition of virus induced cytopathic effect measured after 5 days by MTT assay; format: functional, organism-based; settings: Human immunodeficiency virus 1, MT4, 120 h; in short: as §1
[14] = tested on: Human immunodeficiency virus 1; test: Potency index, ratio of EFV EC50 to test compound EC50 for antiviral activity against HIV-1 harboring reverse transcriptase Y188L mutant infected in human MT4 cells assessed as inhibition of virus induced cytopathic effect measured after 5 days by MTT assay; format: functional; settings: time 5 day
[15] = Antiviral activity against HIV-2 ROD infected in human MT4 cells assessed as protection against virus-induced cytopathic effect measured after 5 days by MTT assay; settings: Human immunodeficiency virus 2, ISOLATE ROD, MT4, 120 h
[16] = target: Human immunodeficiency virus type 1 reverse transcriptase (Human immunodeficiency virus 1) (UniProt Q72547); test: Potency index, ratio of ETV IC50 to test compound IC50 for Inhibition of HIV-1 reverse transcriptase assessed as reduction in biotin-dUTP incorporation into cDNA incubated for 1 hr with DIG-dUTP, biotin-dUTP and dTTP followed by transferring onto streptavidin-coated plate and measured after 1 hr by ELISA; settings: time 2.0 hrs
[17] = target: Human immunodeficiency virus type 1 reverse transcriptase (Human immunodeficiency virus 1, UniProt Q72547); test: Inhibition of HIV-1 reverse transcriptase assessed as reduction in biotin-dUTP incorporation into cDNA incubated for 1 hr with DIG-dUTP, biotin-dUTP and dTTP followed by transferring onto streptavidin-coated plate and measured after 1 hr by ELISA
In short: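 Recombinant WT HIV-1 RT was tested with a Roche colorimetric kit. Enzyme, reconstituted template, DIG-dUTP, biotin-dUTP and dTTP were incubated 1 h at 37 °C in incubation buffer with or without inhibitor. The mix was then held 1 h at 37 °C on a streptavidin-coated plate, then anti-DIG-POD 1 h at 37 °C, then ABTS at 25 °C, and read at OD405.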

[18] = tested on: Human immunodeficiency virus 1; test: Potency index, ratio of nevirapine EC50 to test compound EC50 for antiviral activity against wild type HIV-1 3B infected in human MT4 cells assessed as inhibition of virus-induced cytopathic effect measured after 5 days by MTT assay; format: functional; settings: time 5 day
[19] = tested on: Human immunodeficiency virus 1; test: Potency index, ratio of AZT EC50 to test compound EC50 for antiviral activity against wild type HIV-1 3B infected in human MT4 cells assessed as inhibition of virus-induced cytopathic effect measured after 5 days by MTT assay; format: functional; settings: time 5 day

Compound | EC50 [1] | CC50 at 24 h [2] | selectivity ratio [3] | EC50 [4] | CC50 at 120 h [5] | selectivity ratio [6] | EC50 [7] | EC50 [8] | EC50 [9] | EC50 [10] | EC50 [11] | EC50 [12] | EC50 [13] | Ratio EC50 [14] | EC50 [15] | Ratio IC50 [16] | IC50 [17] | Ratio EC50 [18] | Ratio EC50 [19]
COCCNC(=O)/C=C/c1cnc(Nc2ccc(C#N)cc2)nc1Oc1c(C)cc(C#N)cc1C | 4.48 nM | > 213 nM | > 48 | 7.8 nM | > 267000 nM | > 34300 | 166 nM | 13.7 nM | 98 nM | 90.6 nM | 16.5 nM | 343 nM | 1490 nM | 1.6 | > 267000 nM |  |  |  | 
C#CCNC(=O)/C=C/c1cnc(Nc2ccc(C#N)cc2)nc1Oc1c(C)cc(C#N)cc1C | 2.45 nM | > 222 nM | > 91 | 5.2 nM | 141000 nM | 26900 | 113 nM | 10.4 nM | 61.8 nM | 64.5 nM | 10.6 nM | 402 nM | 1290 nM | 2.3 | > 141000 nM | 6 | 59 nM | 16.2 | 3.5
